Test results as given in ChEMBL document CHEMBL5370575, “Probing the Cytotoxic Signaling Induced by Eupenifeldin in Ovarian Cancer Models” (J Nat Prod, 2023).
Active and inactive are the calls of the source. The calls are words filed in the database; no cut-off is given here.

Assays:
[1] = system: OVCAR-8; experiment: Cytotoxicity against human OVCAR-8 cells assessed as inhibition of cell growth for 72 hrs by CellTiter-Blue cell viability assay; type: functional, cell-based
How it was run: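 5000 cells seeded in triplicate, attached overnight, then exposed for 72 h to serial concentrations in DMSO vehicle (0.05%). Viability was read by fluorometric CellTiter-Blue. IC50 in nM comes from dose–response curves relative to DMSO control. Media: OVCAR3 in RPMI1640, OVCAR5/OVCAR8 in DMEM, hFT33 in DMEM-Ham's F12 50/50, all with 10% FBS. Data are mean ± SEM, three biological replicates.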

[2] = system: OVCAR-3; experiment: Induction of ferroptosis in human OVCAR-3 cells at 0.001 to 10 uM in presence of ferrostatin-1 by CellTiterGlo assay; type: functional, cell-based; settings: dose 0.001-10 µM

Row | Compound | Activity [1] | Activity [2]
1 | CO/C1=C\C(C)=C\[C@@H](C)[C@@H](O)[C@@H](C)C/C(C)=C/C=C/[C@H](OC)[C@@H]([C@@H](C)[C@@H](O)[C@H](C)[C@@]2(O)C[C@@H](O)[C@H](C)[C@@H](C(C)C)O2)OC1=O | Active | 
2 | COC(=O)c1ccc([C@H]2c3[nH]c4ccccc4c3C[C@H](C(=O)OC)N2C(=O)CCl)cc1 |  | inactive
